From the EternaBench riboswitch data come the findings set out here.

The apparent Kd is a dissociation constant that holds for the conditions of the assay.

In this series the test system is MS2 coat protein. The experiment in a line: apparent Kd, MS2 coat protein; higher = weaker binding; RNA-MaP array; FMN 200 µM where present. In outline: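 The titrant was SNAP-549-labelled MS2 coat protein, run from 0.7 or 1.5 nM in doubling steps to 3 µM. It was applied to designs transcribed by stalled E. coli RNA polymerase on Illumina sequencing-chip clusters, without ligand first and then with constant ligand, in 100 mM Tris-HCl pH 7.5, 80 mM KCl, 4 mM MgCl2, BSA, DTT, yeast tRNA and Tween-20. The apparent Kd is the median of filtered per-cluster binding-curve fits, with green signal normalised to red-channel RNA signal and control-cluster median Fmax.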

[1] abbreviates: designed as: OFF switch for flavin mononucleotide, no ligand.
[2] abbreviates: ligand present: flavin mononucleotide, designed as: OFF switch for flavin mononucleotide.
Setting [3] is: designed as: ON switch for flavin mononucleotide, no ligand.
The mark [4] stands for this setting: ligand present: flavin mononucleotide, designed as: ON switch for flavin mononucleotide.

On to “CAACCGUUGCAGAAGGUUAAAUAAAUCAACUUAUGGACAACAUGAGGAUCACCCAUGUUUUUGUUGAAGGAUAUGCAAGGGUUG”, for which the “apparent Kd” value under setting [1] is 6.25 nM and the “apparent Kd” value under setting [2] is 5.85 nM.

In the case of “GAGCGGUGAGCAGGAUAUCCACAUUGCCUCCUACAUGAGGAUCACCCAUGUGGAGAAGGGUUUAUAAGUUCGUGUAUACUCAAU”, the “apparent Kd” value amounted to 10.5 nM under setting [1] and 10 nM under setting [2].

With “GCGCAGUCAGGAUAUGCCGCUUGCGAUCACCGUUGGCAAAGGCAGAAGGGACAUGAGGAUCACCCAUGUGGCGC”, the “apparent Kd” value is 19.3 nM under setting [1] and 22.9 nM under setting [2].

Take “AAGUAGAUCCGAGGAUAUACAAUCCGGAAACGGUACAUGAGGAUCACCCAUGUAGAAGGCGGAUCUACAGGUACUAAAGUACCC”: the “apparent Kd” value under setting [1] is 5.61 nM and the “apparent Kd” value under setting [2] worked out at 8.06 nM.

As to “AGUAACAGAGGAUAUACUGUUUUAUGUGUUUAUUGUUUUGAACAUGAGGAUCACCCAUGUAGAAGGCUGAAUAA”, the “apparent Kd” value runs as follows: under setting [1], 23.3 nM; under setting [2], 20.9 nM.

Take “GCGUUACAUGAGGAUCACCCAUGUGAGGAUAUGGUGCGGUAGUGUCCUGUCGCGUACUCCAGAAGGCACGGGUG”: the “apparent Kd” value under setting [1] is 215 nM and the “apparent Kd” value under setting [2] was 91.7 nM.

In the case of “UAUAUUUUUAUAGGAUAUGGAUAUGAUGCAUAUCCAGAAGGGUGAAUAUAAUAUUUUCUGUACAUGAGGAUCACCCAUGUUUAG”, the “apparent Kd” value is 116 nM under setting [3] and 46.9 nM under setting [4].

On to “UUGGACGUCGUAGGAUAUGUAGGAUAUUCCUACAUGAGGAUCACCCAUGUUGACAUGGAAGAAGGACAGAAGGCCGAUGUCCAU”, for which the “apparent Kd” value under setting [3] stood at 409 nM and the “apparent Kd” value under setting [4] was 4.87 nM.

For “UGCCUGAGUCGAGGAUAUUAUGGAUCAAUUAAUACAUGAGGAUCACCCAUGUAAUUAAUUUAACAUGAGAAGGUGACUCAGGCU”, the “apparent Kd” value runs as follows: under setting [3], 12.2 nM; under setting [4], 10.2 nM.

Regarding “GUAGCAUACCGAGGAUAUUCUUAUAAUAAAUAAACAUGAGGAUCACCCAUGUGGCGAAAGCCAAGGGAGAAGGCGGAAUGCUAC”, the “apparent Kd” value under setting [3] came to 87.7 nM and the “apparent Kd” value under setting [4] was 20.1 nM.

As for “GGAAUAUUUACAGGAUAUGAUUUGUAAAUUCGAUCAGAAGGGUAGAUGUCUUACACGGUUUGUUACAUGAGGAUCACCCAUGUU”, the “apparent Kd” value by setting is: under setting [3], 126 nM; under setting [4], 42 nM.

Consider “CGCUAGGAUGGGUCUAAUGGACCUCAGGAUAUGCUUGUACAUGAGGAUCACCCAUGUAAUAUUGUGCAGAAGGGAGGAUCCACG”, for which the “apparent Kd” value stood at 18.9 nM under setting [3] and 6.56 nM under setting [4].

In the case of “CCGUCCUGAGGAUAUCCACCCUCAUACAUGAGGAUCACCCAUGUUCACCCUUGGGUUCCCGGAGAAGGCAGUUUUC”, the “apparent Kd” value by setting is: under setting [1], 243 nM; under setting [2], 374 nM.

On to “GCUACGCCUGACAUGAGGAUCACCCAUGUUAGAUUGUUAUGUCAGGAUAUAGUCUAGAAACUAGACUAGAAGGGAUGUGUAGCU”, for which the “apparent Kd” value under setting [3] worked out at 872 nM and the “apparent Kd” value under setting [4] amounted to 112 nM.

As for “UCGCGGGUGCAGAAGGGAUAGGCCUAUUGUCGUGGUGUCUAAACUUAACAUGAGGAUCACCCAUGUCAGGAUAUGCCCACGCGA”, the “apparent Kd” value under setting [1] worked out at 11.6 nM and the “apparent Kd” value under setting [2] came out at 13.5 nM.

“AUGGUUCGGUCAGGAUAUCGUAGAUUGAAUAGUAUGAUUUACAUGAGGAUCACCCAUGUUACAUACGAGAAGGGACCGAAUCAU”: the “apparent Kd” value is 15.5 nM under setting [1] and 10.4 nM under setting [2].

In the case of “UGAAAUCAUGUAGGAUAUGCAUGGCGAAGCUACGCAGAAGGACAUGAGGAUCACCCAUGUUCUGGCUACCGGAUACGGUGGCAA”, the “apparent Kd” value is, setting by setting: under setting [1], 22 nM; under setting [2], 105 nM.

On to “CAACUGGCACAGAAGGGUGACAUGAGGAUCACCCAUGUAGCGUGGCACUCAGGAGGAGCCACGCCACAGGAUAUGUGCGGGCAC”, for which the “apparent Kd” value reads like this: under setting [3], 42.3 nM; under setting [4], 78.4 nM.

For the sequence “CGUGUAAACUCAGGAUAUCCUGCGAGCAACGGGUAUUGAGUCUUCACAUGAGGAUCACCCAUGUAGGAGAAGGGAGGUACAAAA”, the “apparent Kd” value runs as follows: under setting [1], 72.6 nM; under setting [2], 187 nM.

As to “UUGUUGUAUGUAGGAUAUGCAUAUUGUUAUUAUGCAGAAGGACAUGAGGAUCACCCAUGUAUGUUAUUAUUAUGUGUUAUGUGU”, the “apparent Kd” value stood at 39.3 nM under setting [1] and 63.9 nM under setting [2].

Regarding “AACAUGUCAGGAUAUGCAAAAGGAGACUGACACGCGAGUGAGCAGAAGGGACAUGAGGAUCACCCAUGUUCAAA”, the “apparent Kd” value under setting [1] amounted to 18.3 nM and the “apparent Kd” value under setting [2] came to 16 nM.

As for “CAGGUCUGAGGAUAUCCAUCUUCAUACAUGAGGAUCACCCAUGUUUCCCUCUGGGUUUUCGGAGAAGGCAGUUUUU”, the “apparent Kd” value worked out at 358 nM under setting [1] and 293 nM under setting [2].

“GGCUGGUAGCUAGGAUAUGGGCGGUCACAUGAGGAUCACCCAUGUCAACAUCAAAACCAGAUUAACCAGAAGGAGCUGCGGGUU”: the “apparent Kd” value is 36 nM under setting [3] and 37.8 nM under setting [4].

On to “GGAUCGAGAGUGAGGAUAUGCUGGUCCUUGGAUCAGCAGAAGGCACAUGAGGAUCACCCAUGUGGUUCCGAUCC”, for which the “apparent Kd” value was found to be 28.8 nM under setting [1] and 244 nM under setting [2].

With “UGGAUGUGGGUUCCACAUGAGGAUCACCCAUGUACCGAUGAGAGAAGGCGCGCUGGAUCACAGGGCGAGGAUAUCUACAUUCAA”, the “apparent Kd” value by setting is: under setting [1], 6.06 nM; under setting [2], 13.1 nM.

Regarding “AACAAUAAGGAGGAUAUCGUAUCGGAAACGAUACGAGAAGGCUUAACAUGAGGAUCACCCAUGUUCCUCAAUAA”, the “apparent Kd” value under setting [1] is 31.6 nM and the “apparent Kd” value under setting [2] stood at 60 nM.

With “GGUGUGUUAGGAUAUCGCGGCGGCGGCGUUUGUUGUUGUUGUGAGAAGGAACAUGAGGAUCACCCAUGUGCGCC”, the “apparent Kd” value reads like this: under setting [1], 27.3 nM; under setting [2], 75.5 nM.

As for “CCGGAAAUGGAGGAUAUAGGAGUCGAUAGACACCUAGAAGGUCAGACAUGAGGAUCACCCAUGUGUCCUACCGG”, the “apparent Kd” value is, setting by setting: under setting [1], 17.2 nM; under setting [2], 21.8 nM.

Turning to “GACGAACAUGAGGAUCACCCAUGUAAAGACGUACAAGGAUAUGUGUGGAAACCGUACUAUACAGAAGGUGUCUGUC”, the “apparent Kd” value runs as follows: under setting [3], 53.5 nM; under setting [4], 25.5 nM.

As to “GGUCCACAUGAGGAUCACCCAUGUUAGGAUAUCUCGCCCGAGUCGUUAUGGGCCGGGCAGAGAAGGAAUGUGAA”, the “apparent Kd” value runs as follows: under setting [1], 21.7 nM; under setting [2], 20.2 nM.

On to “CGUACUCAAAGAGUACCAAUACGAACAUGAGGAUCACCCAUGUAGGAUAUGCUACUCAAAGAGUAGCAGAAGGACAUGUGCCUA”, for which the “apparent Kd” value is 19.3 nM under setting [1] and 73.2 nM under setting [2].

For the sequence “GCGCGGAACCUAGGAUAUCCGGCAUGGACAGGUGGUAAGUCUCCCACAUGAGGAUCACCCAUGUAGGAGAAGGAGGAUCACGGG”, the “apparent Kd” value by setting is: under setting [1], 6.51 nM; under setting [2], 6.7 nM.

“AAGUAUAGAGGAUAUAGUGAGUACUACAUGAGGAUCACCCAUGUUCUUCGUUACGUAUUUCUAGAAGGCUGAUAAA”: the “apparent Kd” value is, setting by setting: under setting [1], 105 nM; under setting [2], 248 nM.

For the sequence “GCCGUAAAUGUGAGGAUAUACCUAUGGAUACAUAGGUAGAAGGCACAUGAGGAUCACCCAUGUUCUCAAUCGGC”, the “apparent Kd” value under setting [1] was 179 nM and the “apparent Kd” value under setting [2] is 930 nM.

For “CUCGUUAUGUUAGGAUAUGAUGCAUCCCGAUAAUCAGAAGGAACAUGAGGAUCACCCAUGUGACAUUUGGUGAAAACAAGCCAA”, the “apparent Kd” value under setting [1] stood at 6.35 nM and the “apparent Kd” value under setting [2] worked out at 7.87 nM.

For “CGAGAUACGCUCGUCCGAAAGGAACAUGAGGAUCACCCAUGUAGAAGGCGAUCCGCAACUCGGAUUGAGGAUAUAUACUGCAGA”, the “apparent Kd” value was determined as 139 nM under setting [1] and 91.2 nM under setting [2].

For “GGAUCGAAUGUGAGGAUAUGCUGGUCCUUGGAUCAGCAGAAGGCACAUGAGGAUCACCCAUGUGGUAACGGUCC”, under setting [2], the “apparent Kd” value worked out at 554 nM.

For “CCCACGAAAGUCGAACGAUGAUGGAGAAGGAGUAUAACAUGACAUGAGGAUCACCCAUGUGCCAACUAGGAUAUCCAUCAUGGG”, the “apparent Kd” value reads like this: under setting [1], 9.72 nM; under setting [2], 8.55 nM.

Turning to “AAAUAAAUUAGUAUGAUAUCUUCACAUGAGGAUCACCCAUGUCAGGAUAUUUGUCCUAAAAGGACAGAGAAGGGACAUACUAUA”, the “apparent Kd” value is 6.08 nM under setting [1] and 8.31 nM under setting [2].

Consider “AGGAAACAUGAGGAUCACCCAUGUAAGAUAUACACAGGAUAUGCGAAAAGAAACAAAGAAGCAGAAGGGUGGAAAA”, for which the “apparent Kd” value is, setting by setting: under setting [3], 35.1 nM; under setting [4], 21.2 nM.

On to “UUUUUAAAUAUAGGAUAUGGAAACAUGAGGAUCACCCAUGUAUGAUAAGAUAAAUUAUGAUAUAGCCAGAAGGAUACAAUUUUU”, for which the “apparent Kd” value reads like this: under setting [3], 31.9 nM; under setting [4], 38.6 nM.

Consider “CAUGUCCUCACAGGAUAUGCACCACUUUGUGGUGCAGAAGGGUGGUAACAUGAGGAUCACCCAUGUGGACAUGAUAUAUUUAAU”, for which the “apparent Kd” value is, setting by setting: under setting [3], 523 nM; under setting [4], 294 nM.

Regarding “CACACAUGAGGAUCACCCAUGUCGUGGGCGGAAAACUGUGCACAGGAUAUGGUGAGUGCAACUCACCAGAAGGGUGGUCAGGAA”, the “apparent Kd” value turned out to be 122 nM under setting [3] and 63 nM under setting [4].

For “ACGCAUUGCCUUUGGUAGUGCGUAACAUGAGGAUCACCCAUGUAGGAUAUGGUAGGCUUUGCUUACCAGAAGGACAUUAUAAAC”, the “apparent Kd” value by setting is: under setting [1], 29.3 nM; under setting [2], 48.5 nM.

In the case of “CAGACCUACGCAGGAUAUCUUGGGUGUUUCAUGGCAAGAGUCGGUACAUGAGGAUCACCCAUGUAAGAGAAGGGCGUUGCUAAA”, the “apparent Kd” value under setting [1] came out at 404 nM and the “apparent Kd” value under setting [2] came to 83 nM.

Turning to “GUUUCGUCAGGAUAUGUGGCUUCGAUCGUGCGAAGAAGGCUACAGAAGGCACAUGAGGAUCACCCAUGUUCGUC”, under setting [2], the “apparent Kd” value is 34.6 nM.

As to “AGCUGUGGCCGAGGAUAUCUAAUAACUCAAACCGAAAUAUAAUCGGACAUGAGGAUCACCCAUGUAGAGAAGGCGGUCUCAGCA”, the “apparent Kd” value runs as follows: under setting [1], 84.6 nM; under setting [2], 154 nM.

On to “AGCUAGUCAGGAUAUGCGUGAAGAAUAAAACAAAUAACAACGCAGAAGGGACAUGAGGAUCACCCAUGUUAGCA”, for which the “apparent Kd” value runs as follows: under setting [1], 30.7 nM; under setting [2], 19.5 nM.
